Data from ChEMBL document CHEMBL1151428, “Capability of 11 antipneumococcal antibiotics to select for resistance by multistep and single-step methodologies” (2007).
≈ marks a conversion by molar mass, not a printed value.

Legend:
Assay type in all cases: functional
[1] = system: Streptococcus pneumoniae; experiment: Antimicrobial activity against drug-resistant Streptococcus pneumoniae isolate 3009 after 50 passages by multi-step resistance selection technique
Method in brief: (§1)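 Daily serial passage in subinhibitory drug levels in 1 ml cation-adjusted Mueller-Hinton broth with 5% lysed horse blood; fresh broth for tigecycline. Each day, 10 μl were taken from the tube one to two dilutions below the MIC whose turbidity matched the growth control, and used to set the next MIC. […] MIC by macrodilution.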

[2] = system: Streptococcus pneumoniae; experiment: Antimicrobial activity against drug-resistant Streptococcus pneumoniae isolate 1635 after 49 passages with clarithromycin measured after 10 antibiotic-free subculture by multi-step resistance selection technique
[3] = system: Streptococcus pneumoniae; experiment: Antimicrobial activity against drug-resistant Streptococcus pneumoniae isolate 3009 after 25 passages with clarithromycin measured after 10 antibiotic-free subculture by multi-step resistance selection technique
[4] = system: Streptococcus pneumoniae; experiment: Antimicrobial activity against drug-resistant Streptococcus pneumoniae isolate 1077 after 49 passages with clindamycin measured after 10 antibiotic-free subculture by multi-step resistance selection technique
[5] = system: Streptococcus pneumoniae; experiment: Antimicrobial activity against drug-resistant Streptococcus pneumoniae isolate 3665 after 38 passages with moxifloxacin measured after 10 antibiotic-free subculture by multi-step resistance selection technique
[6] = system: Streptococcus pneumoniae; experiment: Antimicrobial activity against drug-resistant Streptococcus pneumoniae isolate 24 after 14 passages with Telithromycin measured after 10 antibiotic-free subculture by multi-step resistance selection technique
Method in brief: (§2)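 Mutants selected by daily broth passage in subinhibitory drug in cation-adjusted Mueller-Hinton broth with 5% lysed horse blood. Stability was tested by 10 daily passages on blood agar without antibiotic, then macrodilution MIC.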

[7] = system: Streptococcus pneumoniae; experiment: Antimicrobial activity against drug-resistant Streptococcus pneumoniae isolate 3676 after 44 passages with clarithromycin measured after 10 antibiotic-free subculture by multi-step resistance selection technique
[8] = system: Streptococcus pneumoniae; experiment: Antimicrobial activity against drug-resistant Streptococcus pneumoniae isolate 1635 after 14 passages with azithromycin measured after 10 antibiotic-free subculture by multi-step resistance selection technique; method in brief: as §2
[9] = system: Streptococcus pneumoniae; experiment: Antimicrobial activity against drug-resistant Streptococcus pneumoniae isolate 3274 after 50 passages by multi-step resistance selection technique
Method in brief: (§3)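 Daily serial passage in subinhibitory drug levels in 1 ml cation-adjusted Mueller-Hinton broth with 5% lysed horse blood; fresh broth for tigecycline. Each day, 10 μl were taken from the tube one to two dilutions below the MIC whose turbidity matched the growth control, and used to set the next MIC. MIC by macrodilution.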

[10] = system: Streptococcus pneumoniae; experiment: Antimicrobial activity against drug-resistant Streptococcus pneumoniae isolate 3413 after 50 passages by multi-step resistance selection technique; method in brief: as §3
[11] = system: Streptococcus pneumoniae; experiment: Antimicrobial activity against drug-resistant Streptococcus pneumoniae isolate 2527 after 50 passages by multi-step resistance selection technique; method in brief: as §1
[12] = system: Streptococcus pneumoniae; experiment: Antimicrobial activity against drug-resistant Streptococcus pneumoniae isolate 3665 by NCCLS M7-A7 method
[13] = system: Streptococcus pneumoniae; experiment: Antimicrobial activity against drug-resistant Streptococcus pneumoniae isolate 24 by NCCLS M7-A7 method
[14] = system: Streptococcus pneumoniae; experiment: Antimicrobial activity against drug-resistant Streptococcus pneumoniae isolate 2527 after 14 passages with gemifloxacin measured after 10 antibiotic-free subculture by multi-step resistance selection technique; method in brief: as §2
[15] = system: Streptococcus pneumoniae; experiment: Antimicrobial activity against drug-resistant Streptococcus pneumoniae isolate 3243 after 33 passages with azithromycin measured after 10 antibiotic-free subculture by multi-step resistance selection technique; method in brief: as §2
[16] = system: Streptococcus pneumoniae; experiment: Antimicrobial activity against drug-resistant Streptococcus pneumoniae isolate 1635 by NCCLS M7-A7 method
[17] = system: Streptococcus pneumoniae; experiment: Antimicrobial activity against drug-resistant Streptococcus pneumoniae isolate 1076 by NCCLS M7-A7 method
[18] = system: Streptococcus pneumoniae; experiment: Antimicrobial activity against drug-resistant Streptococcus pneumoniae isolate 1635 after 50 passages by multi-step resistance selection technique; method in brief: as §3
[19] = system: Streptococcus pneumoniae; experiment: Antimicrobial activity against drug-resistant Streptococcus pneumoniae isolate 3676 after 14 passages with Telithromycin measured after 10 antibiotic-free subculture by multi-step resistance selection technique
[20] = system: Streptococcus pneumoniae; experiment: Antimicrobial activity against drug-resistant Streptococcus pneumoniae isolate 3413 after 30 passages with Telithromycin measured after 10 antibiotic-free subculture by multi-step resistance selection technique; method in brief: as §2
[21] = system: Streptococcus pneumoniae; experiment: Antimicrobial activity against drug-resistant Streptococcus pneumoniae isolate 3274 by NCCLS M7-A7 method
[22] = system: Streptococcus pneumoniae; experiment: Antimicrobial activity against drug-resistant Streptococcus pneumoniae isolate 3413 by NCCLS M7-A7 method
[23] = system: Streptococcus pneumoniae; experiment: Antimicrobial activity against drug-resistant Streptococcus pneumoniae isolate 2527 by NCCLS M7-A7 method
[24] = system: Streptococcus pneumoniae; experiment: Antimicrobial activity against drug-resistant Streptococcus pneumoniae isolate 37 after 14 passages with Telithromycin measured after 10 antibiotic-free subculture by multi-step resistance selection technique
[25] = system: Streptococcus pneumoniae; experiment: Antimicrobial activity against drug-resistant Streptococcus pneumoniae isolate 3009 after 19 passages with moxifloxacin measured after 10 antibiotic-free subculture by multi-step resistance selection technique; method in brief: as §2
[26] = system: Streptococcus pneumoniae; experiment: Antimicrobial activity against drug-resistant Streptococcus pneumoniae isolate 3665 after 50 passages by multi-step resistance selection technique
Method in brief: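 Daily serial passage in broth at subinhibitory drug levels: 1 ml cation-adjusted Mueller-Hinton broth with 5% lysed horse blood; fresh broth for tigecycline. Each day 10 μl inoculum taken from the tube one to two dilutions below MIC matching growth-control turbidity, used to set next MIC. Continued until ≥8-fold MIC rise, minimum 14, maximum 50 passages; MIC read by macrodilution.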

[27] = system: Streptococcus pneumoniae; experiment: Antimicrobial activity against drug-resistant Streptococcus pneumoniae isolate 3243 after 29 passages with Telithromycin measured after 10 antibiotic-free subculture by multi-step resistance selection technique; method in brief: as §2
[28] = system: Streptococcus pneumoniae; experiment: Antimicrobial activity against drug-resistant Streptococcus pneumoniae isolate 1635 after 14 passages with clindamycin measured after 10 antibiotic-free subculture by multi-step resistance selection technique
[29] = system: Streptococcus pneumoniae; experiment: Antimicrobial activity against drug-resistant Streptococcus pneumoniae isolate 1077 by NCCLS M7-A7 method
[30] = system: Streptococcus pneumoniae; experiment: Antimicrobial activity against drug-resistant Streptococcus pneumoniae isolate 1076 after 50 passages by multi-step resistance selection technique; method in brief: as §1
[31] = system: Streptococcus pneumoniae; experiment: Antimicrobial activity against drug-resistant Streptococcus pneumoniae isolate 1077 after 29 passages with azithromycin measured after 10 antibiotic-free subculture by multi-step resistance selection technique; method in brief: as §2
[32] = system: Streptococcus pneumoniae; experiment: Antimicrobial activity against drug-resistant Streptococcus pneumoniae isolate 3009 by NCCLS M7-A7 method
[33] = system: Streptococcus pneumoniae; experiment: Antimicrobial activity against drug-resistant Streptococcus pneumoniae isolate 3676 by NCCLS M7-A7 method
[34] = system: Streptococcus pneumoniae; experiment: Antimicrobial activity against drug-resistant Streptococcus pneumoniae isolate 37 by NCCLS M7-A7 method
[35] = system: Streptococcus pneumoniae; experiment: Antimicrobial activity against drug-resistant Streptococcus pneumoniae isolate 3665 after 26 passages with clarithromycin measured after 10 antibiotic-free subculture by multi-step resistance selection technique
[36] = system: Streptococcus pneumoniae; experiment: Antimicrobial activity against drug-resistant Streptococcus pneumoniae isolate 1077 after 50 passages by multi-step resistance selection technique; method in brief: as §3
[37] = system: Streptococcus pneumoniae; experiment: Antimicrobial activity against drug-resistant Streptococcus pneumoniae isolate 3009 after 18 passages with levofloxacin measured after 10 antibiotic-free subculture by multi-step resistance selection technique; method in brief: as §2
[38] = system: Streptococcus pneumoniae; experiment: Antimicrobial activity against drug-resistant Streptococcus pneumoniae isolate 3676 after 50 passages with moxifloxacin measured after 10 antibiotic-free subculture by multi-step resistance selection technique
[39] = system: Streptococcus pneumoniae; experiment: Antimicrobial activity against drug-resistant Streptococcus pneumoniae isolate 1076 after 35 passages with moxifloxacin measured after 10 antibiotic-free subculture by multi-step resistance selection technique; method in brief: as §2
[40] = system: Streptococcus pneumoniae; experiment: Antimicrobial activity against drug-resistant Streptococcus pneumoniae isolate 2527 after 20 passages with azithromycin measured after 10 antibiotic-free subculture by multi-step resistance selection technique; method in brief: as §2

| Compound | MIC [2] [µg/mL] | MIC [3] [µg/mL] | MIC [4] [µg/mL] | MIC [5] [µg/mL] | MIC [6] [µg/mL] | MIC [7] [µg/mL] | MIC [8] [µg/mL] | MIC [9] [µg/mL] | MIC [10] [µg/mL] | MIC [12] [µg/mL] | MIC [13] [µg/mL] | MIC [14] [µg/mL] | MIC [15] [µg/mL] | MIC [16] [µg/mL] | MIC [17] [µg/mL] | MIC [18] [µg/mL] | MIC [19] [µg/mL] | MIC [20] [µg/mL] | MIC [21] [µg/mL] | MIC [22] [µg/mL] | further results |
| --- | --- | --- | --- | --- | --- | --- | --- | --- | --- | --- | --- | --- | --- | --- | --- | --- | --- | --- | --- | --- | --- |
| CO/N=C(\C(=O)N[C@@H]1C(=O)N2C(C(=O)O)=C(CSc3nc(=O)c(O)nn3C)CS[C@H]12)c1csc(N)n1 [CEFTRIAXONE] | 0.016 (≈ 0.0289 µM) | 0.016 (≈ 0.0289 µM) | 0.016 (≈ 0.0289 µM) | 0.06 (≈ 0.108 µM) | 2 (≈ 3.61 µM) | 0.03 (≈ 0.0541 µM) | 0.016 (≈ 0.0289 µM) | 0.25 (≈ 0.451 µM) | 1 (≈ 1.8 µM) | 0.06 (≈ 0.108 µM) | 1 (≈ 1.8 µM) | 1 (≈ 1.8 µM) | 0.125 (≈ 0.225 µM) | 0.016 (≈ 0.0289 µM) | 0.016 (≈ 0.0289 µM) | 0.03 (≈ 0.0541 µM) | 0.06 (≈ 0.108 µM) | 2 (≈ 3.61 µM) | 0.125 (≈ 0.225 µM) | 1 (≈ 1.8 µM) | MIC [1]: 0.03 µg/mL (≈ 0.0541 µM); MIC [11]: 8 µg/mL (≈ 14.4 µM); MIC [23]: 2 µg/mL (≈ 3.61 µM); MIC [24]: 2 µg/mL (≈ 3.61 µM); MIC [25]: 0.03 µg/mL (≈ 0.0541 µM); MIC [26]: 0.06 µg/mL (≈ 0.108 µM); MIC [27]: 0.125 µg/mL (≈ 0.225 µM); MIC [28]: 0.016 µg/mL (≈ 0.0289 µM); MIC [29]: 0.016 µg/mL (≈ 0.0289 µM); MIC [30]: 0.016 µg/mL (≈ 0.0289 µM); MIC [31]: 0.03 µg/mL (≈ 0.0541 µM); MIC [32]: 0.03 µg/mL (≈ 0.0541 µM); MIC [33]: 0.03 µg/mL (≈ 0.0541 µM); MIC [34]: 2 µg/mL (≈ 3.61 µM); MIC [35]: 0.03 µg/mL (≈ 0.0541 µM); MIC [36]: 0.016 µg/mL (≈ 0.0289 µM); MIC [37]: 0.016 µg/mL (≈ 0.0289 µM); MIC [38]: 0.03 µg/mL (≈ 0.0541 µM); MIC [39]: 0.016 µg/mL (≈ 0.0289 µM); MIC [40]: 2 µg/mL (≈ 3.61 µM) |
| CO/N=C1\CN(c2nc3c(cc2F)c(=O)c(C(=O)O)cn3C2CC2)CC1CN (stereo not drawn) [GEMIFLOXACIN] | 0.03 (≈ 0.077 µM) | 0.03 (≈ 0.077 µM) | 0.25 (≈ 0.642 µM) | 0.125 (≈ 0.321 µM) | 0.016 (≈ 0.0411 µM) | 0.03 (≈ 0.077 µM) | 0.03 (≈ 0.077 µM) | 0.06 (≈ 0.154 µM) | 0.016 (≈ 0.0411 µM) | 0.016 (≈ 0.0411 µM) | 0.016 (≈ 0.0411 µM) | 2 (≈ 5.14 µM) | 0.03 (≈ 0.077 µM) | 0.016 (≈ 0.0411 µM) | 0.25 (≈ 0.642 µM) | 0.06 (≈ 0.154 µM) | 0.06 (≈ 0.154 µM) | 0.03 (≈ 0.077 µM) | 0.016 (≈ 0.0411 µM) | 0.016 (≈ 0.0411 µM) | MIC [23]: 0.25 µg/mL (≈ 0.642 µM); MIC [24]: 0.03 µg/mL (≈ 0.077 µM); MIC [25]: 0.125 µg/mL (≈ 0.321 µM); MIC [26]: 0.06 µg/mL (≈ 0.154 µM); MIC [27]: 0.03 µg/mL (≈ 0.077 µM); MIC [28]: 0.03 µg/mL (≈ 0.077 µM); MIC [29]: 0.25 µg/mL (≈ 0.642 µM); MIC [30]: 0.5 µg/mL (≈ 1.28 µM); MIC [31]: 0.25 µg/mL (≈ 0.642 µM); MIC [32]: 0.016 µg/mL (≈ 0.0411 µM); MIC [33]: 0.016 µg/mL (≈ 0.0411 µM); MIC [34]: 0.016 µg/mL (≈ 0.0411 µM); MIC [35]: 0.03 µg/mL (≈ 0.077 µM); MIC [36]: 1 µg/mL (≈ 2.57 µM); MIC [37]: 1 µg/mL (≈ 2.57 µM); MIC [38]: 1 µg/mL (≈ 2.57 µM); MIC [39]: 0.5 µg/mL (≈ 1.28 µM); MIC [40]: 0.25 µg/mL (≈ 0.642 µM) |
